Common to all, as to format: functional
For one assay, the system named is Enterococcus faecalis. In words: Antimicrobial activity against Enterococcus faecalis by broth microdilution method. Put shortly: (§1)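 Bacteria were grown on MH agar at 37 °C for 24 h, then diluted to about 1 × 10^7 CFU/mL. Compounds were dissolved in DMSO. MIC was determined by broth microdilution as the lowest concentration with no growth by turbidity, with MTT absorbance read at 570 nm. Duplicates, repeated three times.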

Another assay concerns Candida albicans. In words: Antimicrobial activity against Candida albicans by broth microdilution method. Put shortly: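 C. albicans was grown on PDA agar at 28 °C for 48 h, then diluted to about 1 × 10^7 CFU/mL. Compounds were dissolved in DMSO. MIC was determined by broth microdilution as the lowest concentration with no growth by turbidity, with MTT absorbance read at 570 nm. Duplicates, repeated three times.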

In the next assay the test system is Staphylococcus aureus. In words: Antimicrobial activity against Staphylococcus aureus by broth microdilution method. Put shortly: as §1
The test system of another assay is Pseudomonas aeruginosa. In words: Antimicrobial activity against Pseudomonas aeruginosa by broth microdilution method. Put shortly: as §1
On the technique in general: In broth dilution the organism is exposed to a series of concentrations in liquid medium.

Another assay has as its system Bacillus cereus. In words: Antimicrobial activity against Bacillus cereus by broth microdilution method. Put shortly: as §1
For another assay, the system named is Escherichia coli. In words: Antimicrobial activity against Escherichia coli by broth microdilution method. Put shortly:
as §1

In brackets after ≈: the same amount, converted by molar mass.

As usually defined, the MIC is the lowest concentration found to suppress growth. Low readings indicate a more susceptible organism, high ones a less susceptible organism.

As for `C[C@H]1[C@H](C)CC[C@]2(C)CC[C@]3(C)C(=C[C@@H](O)[C@@H]4[C@@]5(C)CCC(=O)C(C)(C)[C@@H]5CC[C@]43C)[C@H]12`, the MIC with Enterococcus faecalis stood at 35.2 µM (≈ 15.5 µg/mL); in the assay with Candida albicans it was 70.4 µM (≈ 31 µg/mL); in the assay with Staphylococcus aureus, 35.2 µM (≈ 15.5 µg/mL); with Pseudomonas aeruginosa it was 70.4 µM (≈ 31 µg/mL); in the assay with Bacillus cereus, 70.4 µM (≈ 31 µg/mL); with Escherichia coli, 70.4 µM (≈ 31 µg/mL).
With `CO[C@@H]1C[C@@]2(C)[C@@H]3[C@@H](C)[C@H](C)CC[C@]3(C)CC[C@]2(C)C2=C1[C@@]1(C)CC[C@H](OC(C)=O)C(C)(C)[C@@H]1C[C@H]2O`, the MIC in the assay on Enterococcus faecalis is 89.5 µM (≈ 46.1 µg/mL); against Candida albicans it was 89.5 µM (≈ 46.1 µg/mL); in the assay on Staphylococcus aureus, 89.5 µM (≈ 46.1 µg/mL); against Pseudomonas aeruginosa, 44.7 µM (≈ 23 µg/mL); against Bacillus cereus, 179 µM (≈ 92.1 µg/mL); in the assay on Escherichia coli, 89.5 µM (≈ 46.1 µg/mL).
With `C[C@H]1[C@H](C)CC[C@]2(C)CC[C@]3(C)C(=C[C@@H](O)[C@H]4[C@@]3(C)[C@H](O)C[C@@]35OO[C@@H](CC(=O)C3(C)C)[C@]45C)[C@H]12`, the MIC was determined as 31.9 µM (≈ 15.5 µg/mL) in the assay with Enterococcus faecalis; 31.9 µM (≈ 15.5 µg/mL) with Candida albicans; 14.9 µM (≈ 7.25 µg/mL) in the assay on Staphylococcus aureus; 31.9 µM (≈ 15.5 µg/mL) against Pseudomonas aeruginosa; 63.8 µM (≈ 31.1 µg/mL) against Bacillus cereus; 31.9 µM (≈ 15.5 µg/mL) against Escherichia coli.
As for `C[C@H]1[C@H](C)CC[C@]2(C)CC=C3[C@](C)([C@H]12)[C@H]1O[C@H]1[C@@H]1[C@@]2(C)CC[C@H](O)C(C)(C)[C@@H]2CC[C@@]31C`, the minimum inhibitory concentration (MIC) turned out to be 36.3 µM (≈ 16 µg/mL) with Enterococcus faecalis; 36.3 µM (≈ 16 µg/mL) in the assay with Candida albicans; 72.7 µM (≈ 32 µg/mL) in the assay on Staphylococcus aureus; 36.3 µM (≈ 16 µg/mL) in the assay with Pseudomonas aeruginosa; 72.7 µM (≈ 32 µg/mL) in the assay on Bacillus cereus; 36.3 µM (≈ 16 µg/mL) against Escherichia coli.
As for `C[C@@H]1CC[C@]2(C)CC[C@]3(C)[C@@](O)(CC[C@@H]4[C@@]5(C)CC[C@H](O)C(C)(C)[C@@H]5CC[C@]43C)[C@]2(O)[C@H]1C`, the MIC in the assay with Enterococcus faecalis worked out at 50 µM (≈ 23 µg/mL); against Candida albicans it was 69.6 µM (≈ 32.1 µg/mL); with Staphylococcus aureus, 69.6 µM (≈ 32.1 µg/mL); against Pseudomonas aeruginosa, 140 µM (≈ 64.5 µg/mL); in the assay with Bacillus cereus it was 140 µM (≈ 64.5 µg/mL); with Escherichia coli it was 140 µM (≈ 64.5 µg/mL).
On to `CC1COc2c(N3CCN(C)CC3)c(F)cc3c(=O)c(C(=O)O)cn1c23` (stereo unspecified) [OFLOXACIN], for which the MIC came to 0.86 µM (≈ 0.311 µg/mL) in the assay on Enterococcus faecalis; 0.43 µM (≈ 0.155 µg/mL) in the assay with Staphylococcus aureus; 0.43 µM (≈ 0.155 µg/mL) in the assay with Pseudomonas aeruginosa; 0.86 µM (≈ 0.311 µg/mL) in the assay with Bacillus cereus; 0.43 µM (≈ 0.155 µg/mL) with Escherichia coli.
`C[C@H]1[C@H](C)CC[C@]2(CO)CC[C@]3(C)C(=CC[C@@H]4[C@@]5(C)CC[C@H](O)C(C)(C)[C@@H]5CC[C@]43C)[C@H]12` [UVAOL]: the MIC in the assay with Enterococcus faecalis turned out to be 142 µM (≈ 63.1 µg/mL); in the assay with Candida albicans it was 283 µM (≈ 125 µg/mL); against Staphylococcus aureus it was 70.1 µM (≈ 31 µg/mL); with Pseudomonas aeruginosa it was 283 µM (≈ 125 µg/mL); against Bacillus cereus, 283 µM (≈ 125 µg/mL); in the assay on Escherichia coli, 142 µM (≈ 63.1 µg/mL).

The values above are taken from ChEMBL document CHEMBL1149843, “Antimicrobial triterpenoids from Vladimiria muliensis” (2008).
